Results on six molecules are retold here after ChEMBL document CHEMBL1154061, “Synthesis and in vitro antibacterial activity of 7-(4-alkoxyimino-3-amino-3-methylpiperidin-1-yl)fluoroquinolone derivatives” (Eur J Med Chem, 2009).

Converted amounts (≈) assume the structure as drawn.

The test system of data set [1] is Staphylococcus aureus. Put plainly: Antibacterial activity against Staphylococcus aureus ATCC 29213 after 18 to 24 hrs by twofold serial dilution method. The format is functional. In outline:
(§1)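 Agar media, standard twofold serial dilution (NCCLS M100-S11 basis). Plates incubated at 35 °C for 18–24 h. MIC taken as the lowest compound concentration giving complete inhibition of visible bacterial growth.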

The test system of data set [2] is Staphylococcus aureus. Put plainly: Antibacterial activity against methicillin-resistant Staphylococcus aureus 05-3 after 18 to 24 hrs by twofold serial dilution method. The class given is functional. In outline:
(§2)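 Agar twofold serial dilution MIC. Plates incubated at 35 °C for 18–24 h. MIC taken as the lowest compound concentration giving complete inhibition of visible bacterial growth.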

The test system of data set [3] is Staphylococcus epidermidis. In words: Antibacterial activity against Staphylococcus epidermidis ATCC 12228 after 18 to 24 hrs by twofold serial dilution method. The format is functional. In outline:
as §1

The subject of data set [4] is Staphylococcus epidermidis. Put plainly: Antibacterial activity against methicillin-resistant Staphylococcus epidermidis 05-1 after 18 to 24 hrs by twofold serial dilution method. The format is functional. Summed up: as §2
For data set [5], the system named is Streptococcus pneumoniae. Put plainly: Antibacterial activity against Streptococcus pneumoniae 97100 after 18 to 24 hrs by twofold serial dilution method. The class given is functional. In outline:
as §1

Data set [6] concerns Streptococcus pyogenes. In words: Antibacterial activity against Streptococcus pyogenes 9619 after 18 to 24 hrs by twofold serial dilution method. The class given is functional. Summed up:
as §1

Data set [7] deals with Enterococcus faecalis. Put plainly: Antibacterial activity against Enterococcus faecalis ATCC 29212 after 18 to 24 hrs by twofold serial dilution method. The format is functional. In outline:
as §1

Data set [8] relates to Escherichia coli. In words: Antibacterial activity against Escherichia coli 26 after 18 to 24 hrs by twofold serial dilution method. The format is functional. In outline: as §1
Data set [9] has as its system Klebsiella pneumoniae. Put plainly: Antibacterial activity against Klebsiella pneumoniae 7 after 18 to 24 hrs by twofold serial dilution method. The class given is functional. Summed up: as §1
Data set [10] deals with Pseudomonas aeruginosa. In words: Antibacterial activity against Pseudomonas aeruginosa 17 after 18 to 24 hrs by twofold serial dilution method. The format is functional. In outline:
as §1

For data set [11], the system named is Shigella sonnei. In words: Antibacterial activity against Shigella sonnei 51592 after 18 to 24 hrs by twofold serial dilution method. The format is functional. In outline:
as §1

Data set [12] relates to Enterobacter cloacae. In words: Antibacterial activity against Enterobacter cloacae 45301 after 18 to 24 hrs by twofold serial dilution method. The class given is functional. Summed up:
as §1

The nature of data set [13]: Cytotoxicity against african green monkey Vero cells assessed as cell viability after 72 hrs by MTT assay. The format is cell-based. The conditions noted are these: chlorocebus sabaeus. (In general: Tetrazolium assays rely on reduction of a dye to a coloured formazan, in cell work by metabolically active cells.)

Regarding `CO/N=C1\CN(c2nc3c(cc2F)c(=O)c(C(=O)O)cn3C2CC2)CC1CN` (centres undefined) [GEMIFLOXACIN], the MIC in data set [1] was below 0.03 µg/mL; in data set [2], 4 µg/mL (≈ 10.3 µM); in data set [3], below 0.03 µg/mL; in data set [4], 2 µg/mL (≈ 5.14 µM); in data set [5] it was 2 µg/mL (≈ 5.14 µM); in data set [6], 2 µg/mL (≈ 5.14 µM). Also, the MIC in data set [7] is 0.06 µg/mL (≈ 0.154 µM); in data set [8], 0.06 µg/mL (≈ 0.154 µM); in data set [9], 0.5 µg/mL (≈ 1.28 µM); in data set [10], 0.125 µg/mL (≈ 0.321 µM); in [11], 0.06 µg/mL (≈ 0.154 µM); in data set [12] it was 0.06 µg/mL (≈ 0.154 µM).

As for `CCO/N=C1/CCN(c2c(F)cc3c(=O)c(C(=O)O)cn(CCF)c3c2F)CC1(C)N` (centres undefined), the MIC is 2 µg/mL (≈ 4.54 µM) in [1]; above 128 µg/mL in [2]; 2 µg/mL (≈ 4.54 µM) in [3]; above 128 µg/mL in [4]; 16 µg/mL (≈ 36.3 µM) in [5]; 32 µg/mL (≈ 72.7 µM) in data set [6]. The MIC in data set [7] came out at 16 µg/mL (≈ 36.3 µM); in data set [8] it was 8 µg/mL (≈ 18.2 µM); in [9] it was 4 µg/mL (≈ 9.08 µM); in data set [10], 128 µg/mL (≈ 291 µM); in data set [11] it was 16 µg/mL (≈ 36.3 µM); in data set [12], 16 µg/mL (≈ 36.3 µM). The CC50 at 72 h in [13] worked out at 243 µM.

Turning to `CO/N=C1/CCN(c2nc3c(cc2F)c(=O)c(C(=O)O)cn3-c2ccc(F)cc2F)CC1(C)N` (centres undefined), the MIC in data set [1] was 1 µg/mL (≈ 2.1 µM); in data set [2] it was above 128 µg/mL; in [3] it was 2 µg/mL (≈ 4.21 µM); in [4] it was above 128 µg/mL; in data set [5], 8 µg/mL (≈ 16.8 µM); in data set [6], above 128 µg/mL. For the same molecule, the MIC in [7] was 8 µg/mL (≈ 16.8 µM); in data set [8], 8 µg/mL (≈ 16.8 µM); in data set [9], 8 µg/mL (≈ 16.8 µM); in data set [10] it was 32 µg/mL (≈ 67.3 µM); in [11] it was 8 µg/mL (≈ 16.8 µM); in [12], 16 µg/mL (≈ 33.7 µM). Besides, the CC50 at 72 h in data set [13] came to 259 µM.

Consider `CO/N=C1/CCN(c2c(F)cc3c(=O)c(C(=O)O)cn(CCF)c3c2F)CC1(C)N` (centres undefined), for which the MIC in [1] is 1 µg/mL (≈ 2.35 µM); in [2], above 128 µg/mL; in [3] it was 1 µg/mL (≈ 2.35 µM); in data set [4] it was above 128 µg/mL; in [5], 16 µg/mL (≈ 37.5 µM); in data set [6], 16 µg/mL (≈ 37.5 µM). The MIC worked out at 8 µg/mL (≈ 18.8 µM) in data set [7]; 4 µg/mL (≈ 9.38 µM) in data set [8]; 4 µg/mL (≈ 9.38 µM) in data set [9]; 32 µg/mL (≈ 75 µM) in data set [10]; 8 µg/mL (≈ 18.8 µM) in data set [11]; 8 µg/mL (≈ 18.8 µM) in data set [12]. The CC50 at 72 h in [13] turned out to be 626 µM.

As for `CCO/N=C1/CCN(c2nc3c(cc2F)c(=O)c(C(=O)O)cn3-c2ccc(F)cc2F)CC1(C)N` (centres undefined), the MIC in data set [1] was 1 µg/mL (≈ 2.04 µM); in data set [2], 128 µg/mL (≈ 262 µM); in [3] it was 1 µg/mL (≈ 2.04 µM); in data set [4], above 128 µg/mL; in [5], 16 µg/mL (≈ 32.7 µM); in data set [6] it was 128 µg/mL (≈ 262 µM). Moreover, the MIC in [7] is 4 µg/mL (≈ 8.17 µM); in [8] it was 8 µg/mL (≈ 16.3 µM); in data set [9] it was 8 µg/mL (≈ 16.3 µM); in [10] it was 64 µg/mL (≈ 131 µM); in data set [11] it was 16 µg/mL (≈ 32.7 µM); in data set [12], 16 µg/mL (≈ 32.7 µM). In data set [13], the CC50 at 72 h was 31.4 µM.

On to `C[C@H]1COc2c(N3CCN(C)CC3)c(F)cc3c(=O)c(C(=O)O)cn1c23.C[C@H]1COc2c(N3CCN(C)CC3)c(F)cc3c(=O)c(C(=O)O)cn1c23.O` [LEVOFLOXACIN], for which the MIC in data set [1] is 0.25 µg/mL; in [2], 32 µg/mL; in data set [3], 0.5 µg/mL; in [4] it was 32 µg/mL; in data set [6] it was 4 µg/mL; in data set [7] it was 1 µg/mL. Moreover, the MIC in data set [10] came out at 0.5 µg/mL; in data set [11], 1 µg/mL; in data set [12], 0.125 µg/mL. The CC50 at 72 h in [13] was above 1000 µM.

One may read the MIC as the smallest concentration in the dilution series that meets the test's criterion for growth inhibition. What is called CC50 is the concentration that lowers cell viability or growth by half.
